Assay results gathered from unrelated publications.
Compare with care: the assays were run in different laboratories.
SLC6A2: Sodium-dependent noradrenaline transporter (SLC6A2, Homo sapiens, UniProt P23975)
MPO: Myeloperoxidase (MPO, Homo sapiens, UniProt P05164)
CHEK2: Serine/threonine-protein kinase Chk2 (CHEK2, Homo sapiens, UniProt O96017)

With `OC[C@@]12C[C@@H]1[C@@H](n1cnc3c(Nc4ccccc4)nc(I)nc31)[C@H](O)[C@@H]2O` the inhibition was 5% (SLC6A2; ligand displacement, radioligand; 10 µM).
For `NC/C(=C\F)COc1cccc(Cn2c(=S)[nH]c(=O)c3[nH]cnc32)c1`, the inhibition was 99.7% (MPO; enzyme activity, inhibitor, fluorescence; 3 µM).
For `CCCCC(=O)Nc1ccc(-c2ccc3ncn(CCC)c(=O)c3c2)cn1`, the remaining binding was 96% (CHEK2; binding, competition with immobilised ligand; 0.5 µM).
`CCOC(=O)[C@@]12C[C@@H]1[C@@H](n1cnc3c(NCCCCc4ccccc4)nc(C#Cc4ccc(Cl)s4)nc31)[C@H](O)[C@@H]2O` has an inhibition of 3% (SLC6A2; ligand displacement, radioligand; 10 µM).
`C1=C/COCc2cc(ccc2OCCN2CCCC2)Nc2nccc(n2)-c2cccc(c2)COC/1` has a remaining binding of 88% (Fibroblast growth factor receptor 1 (FGFR1, Homo sapiens, UniProt P11362); binding; 0.1 µM).
The inhibition of `Cc1cc(O)c(-c2ccc([C@@H](C)CN(C)C)cc2)c2c1[nH]c(=O)c1sccc12` is reported as 3.12% (Peripheral plasma membrane protein CASK (CASK, Homo sapiens, UniProt O14936); cell-free assay, inhibitor; 0.1 µM, lysate).
With `COc1ccc2oc(-c3ccc4nc(N)oc4c3)c/c(=N\c3ccccc3NC(=O)CCN)c2c1` the remaining binding was 76% (CHEK2; binding; 1 µM).
`CNc1nc(C#Cc2ccc(Cl)s2)nc2c1ncn2[C@H]1[C@H](O)[C@H](O)[C@]2(CC#N)C[C@H]12` has an inhibition of 16% (SLC6A2; transporter uptake, inhibitor, radiometric; HEK293; 10 µM).
The remaining activity of `CC(C)OCCn1c(=S)[nH]c(=O)c2[nH]ccc21` is reported as 93.7% (MPO; enzyme activity, inhibitor; 0.156 µM).
